Laboratory results reported in ChEMBL document CHEMBL1141747, “New bisbenzylisoquinolines, fatty acid amidic aporphines, and a protoberberine from Formosan Cocculus orbiculatus” (J Nat Prod, 2005).
Converted amounts (≈) assume the structure as drawn.

Legend:
[1] = Cytotoxicity against human HONE1 cells at 20 ug/mL; assay type: functional
In short: (§1)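 Samples were tested on the cells at two fixed concentrations, 20 and 4 µg/mL. The value is reported as percent inhibition at each concentration.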

[2] = Cytotoxicity against human HONE1 cells at 4 ug/mL; assay type: functional; in short: as §1
[3] = tested on: MDA-MB-231; test: Cytotoxicity against human MDA-MB-231 cells; assay type: functional, cell-based
[4] = tested on: HepG2; test: Cytotoxicity against human HepG2 cells; assay type: functional, cell-based
[5] = tested on: NUGC-3; test: Cytotoxicity against human NUGC3 cells at 4 ug/mL; assay type: functional; in short: as §1
[6] = tested on: P388; test: Antitumor activity against mouse P388 cells xenografted in mouse; assay type: functional
[7] = tested on: MCF7; test: Cytotoxicity against human MCF7 cells; assay type: functional, cell-based
[8] = tested on: NUGC-3; test: Cytotoxicity against human NUGC3 cells at 20 ug/mL; assay type: functional; in short: as §1
[9] = Cytotoxicity against human Hep3B cells; assay type: functional, cell-based, Hep 3B2

## COc1ccc2c(c1O)[C@]13CCN[C@@H](C2)C1C(OC)[C@@H](O)[C@@H](O)C3 (some centres not stated)
[1]
  inhibition at 20 µg/mL: 84%
[2]
  inhibition at 4 µg/mL: 82%
[3]
  IC50: 1.2 µg/mL (≈ 3.58 µM)
[4]
  IC50: 2 µg/mL (≈ 5.96 µM)
[5]
  inhibition at 4 µg/mL: 82%
[6]
  T/C: 166%
[7]
  IC50: 2 µg/mL (≈ 5.96 µM)
[8]
  inhibition at 20 µg/mL: 96%
[9]
  IC50: 2 µg/mL (≈ 5.96 µM)

## COc1cc2c(c(OC)c1OC)CCN1C(=O)c3c(ccc(OC)c3OC)C[C@@H]21
[3]
  IC50: > 30 µg/mL
[4]
  IC50: 23.5 µg/mL (≈ 58.8 µM)
[7]
  IC50: > 30 µg/mL
[9]
  IC50: > 30 µg/mL

## COc1ccc2cc1Oc1ccc(cc1)C[C@H]1c3cc(O)c(c(OC)c3CC[N+]1(C)C)Oc1cc3c(cc1OC)CC[N+](C)=C3C2.[Cl-].[Cl-]
[3]
  IC50: > 30 µg/mL
[4]
  IC50: > 30 µg/mL
[7]
  IC50: > 30 µg/mL
[9]
  IC50: > 30 µg/mL

## COc1cc2c3c4c1Oc1cc5c(cc1O4)C(=NCC5)Cc1ccc(O)c(c1)Oc1ccc(cc1)C[C@@H]3N(C)CC2 [DEHYDROAPATELINE]
[1]
  inhibition at 20 µg/mL: 98%
[2]
  inhibition at 4 µg/mL: 0%
[3]
  IC50: 4.71 µg/mL (≈ 8.62 µM)
[4]
  IC50: 3.61 µg/mL (≈ 6.6 µM)
[5]
  inhibition at 4 µg/mL: 0%
[7]
  IC50: 16.3 µg/mL (≈ 29.8 µM)
[8]
  inhibition at 20 µg/mL: 98%
[9]
  IC50: 4.82 µg/mL (≈ 8.82 µM)

## COc1ccc2cc1Oc1ccc(cc1)C[C@H]1c3c(cc(OC)c4c3Oc3cc5c(cc3O4)CCN(C)[C@H]5C2)CCN1C [ISOTRILOBINE]
[1]
  inhibition at 20 µg/mL: 100%
[2]
  inhibition at 4 µg/mL: 79%
[3]
  IC50: 1.6 µg/mL (≈ 2.77 µM)
[4]
  IC50: 0.6 µg/mL (≈ 1.04 µM)
[5]
  inhibition at 4 µg/mL: 0%
[7]
  IC50: 3.9 µg/mL (≈ 6.76 µM)
[8]
  inhibition at 20 µg/mL: 100%
[9]
  IC50: 0.75 µg/mL (≈ 1.3 µM)

## CC(=O)O[C@H]1C(=O)[C@@]2(C)[C@H]([C@H](OC(=O)c3ccccc3)[C@]3(O)C[C@H](OC(=O)[C@H](O)[C@@H](NC(=O)c4ccccc4)c4ccccc4)C(C)=C1C3(C)C)[C@]1(OC(C)=O)CO[C@@H]1C[C@@H]2O [PACLITAXEL]
[3]
  IC50: 0.12 µg/mL (≈ 0.141 µM)
[4]
  IC50: 0.18 µg/mL (≈ 0.211 µM)
[7]
  IC50: 0.14 µg/mL (≈ 0.164 µM)
[9]
  IC50: 0.08 µg/mL (≈ 0.0937 µM)
